The source of these data is publication PMC3662534 (Molecular cancer therapeutics, 2009).

Entries after “also recorded” stand apart in the source; their conditions may differ. Positions of bridges follow the written chain, without caps; N, C: chain ends. Non-standard residues stand in square brackets, D forms with d. Residues, ends and D or L forms follow the SMILES beside them. *: point of attachment. DTPA = O=C(O)CN(CCN(CC(=O)O)CC(=O)O)CCN(CC(=O)O)CC(=O)*; dPen = CC(C)(S)[C@@H](N)C(=O)O

In data set [1] the test system is Hek293/MC4R/CCK2R cells. In words: Cell fluorescence imaging of Cy5 labeled ligand binding and internalization. The class given is cell-based, human. The gist of the method: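 Live stable Hek293/MC4R/CCK2R cells on coverslips were held in a 37°C stage chamber. Cells were incubated with 0.8 nM Cy5-tagged heterobivalent ligand (15 sec, or 3 min in the legend) and rinsed with ligand-free medium. Images were taken immediately and 7 min later by CCD camera, with Cy5 excitation at 640 nm (20 nm bandpass) and emission at 690 nm (30 nm filter).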

The subject of data set [2] is Hek293 cells expressing MC4R and/or CCK2R. In words: Cytotoxicity, celltiter-Glo luminescent cell viability assay. The class given is cell-based, human. As to conditions: 1 μM, dual receptor expressing (target) cells, 24 and 48 h. In general terms: Cellular ATP, detected with luciferase, serves as a proxy for viable cell number.
In data set [3] the target is human delta-opioid receptor (δOR) (Homo sapiens, UniProt P41143). Conditions: saturation binding to δOR in CHO/MC4R/δOR cells.
Sequence of human delta-opioid receptor (δOR) (P41143 whole entry): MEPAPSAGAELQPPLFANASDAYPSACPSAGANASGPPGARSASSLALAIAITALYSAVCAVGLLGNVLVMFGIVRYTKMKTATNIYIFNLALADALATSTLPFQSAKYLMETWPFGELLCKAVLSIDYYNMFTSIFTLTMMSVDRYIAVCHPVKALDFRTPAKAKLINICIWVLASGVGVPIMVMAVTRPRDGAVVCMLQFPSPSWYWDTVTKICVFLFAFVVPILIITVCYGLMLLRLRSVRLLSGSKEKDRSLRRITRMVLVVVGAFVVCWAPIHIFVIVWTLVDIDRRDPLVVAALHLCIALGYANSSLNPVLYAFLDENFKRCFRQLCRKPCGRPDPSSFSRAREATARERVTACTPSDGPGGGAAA

Turning to “Ac-MSH7-PEGO-[Pro-Gly]3-Lys(Cy5)-PEGO-CCK6-NH2”, the “internalization of receptor/ligand complex” value in data set [1] (by 10 minutes, no significant loss of ligand on adding CCK ligand 50 μM) is “substantially internalized”. Moreover, the “binding to the cell surface (Cy5 fluorescence)” value in data set [1] (immediately following incubation, 15 sec with 0.8 nM) is “significant binding to the cell surface”.

Consider cholecystokinin-8 [CCK], for which the cell viability result in data set [2] was “reduced viability; also recorded: toxicity”.

As to `CC1(C)SSC[C@@H](C(=O)N[C@@H](Cc2ccccc2)C(=O)N[C@@H](CCCCNC(=O)CN(CCN(CCN(CC(=O)O)CC(=O)O)CC(=O)O)CC(=O)O)C(N)=O)NC(=O)[C@H](Cc2ccccc2)NC(=O)CNC(=O)[C@@H]1NC(=O)[C@@H](N)Cc1ccc(O)cc1` [Eu-DPLCE, H-Tyr-c[DPen-Gly-Phe-Cys]-Phe-Lys(Eu-(DTPA))-NH2] (H-Y[dPen]GFCFK(DTPA)-NH2; disulfide 2-5), the Bmax in data set [3] is listed as 24,000 ± 2,000 AFU.
